# Screening data deposited in PubChem by The Scripps Research Institute Molecular Screening Center.
# GSTO1 inh – blocks human GSTO1 in RBBP9 counter-screen; inhibition, % at 5.96 µM; P78417; recombinant GSTO1, activity-based probe fluorescence polarization; hit rate 1.1% among 300,000;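 active = inhibition above the campaign mean inhibition plus 3 SD, cut at about 35% in these data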;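 also: 0% = GSTO1-1 with DMSO and 100% = wells lacking GSTO1-1 enzyme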
# Target sequence (P78417 whole entry, looked up): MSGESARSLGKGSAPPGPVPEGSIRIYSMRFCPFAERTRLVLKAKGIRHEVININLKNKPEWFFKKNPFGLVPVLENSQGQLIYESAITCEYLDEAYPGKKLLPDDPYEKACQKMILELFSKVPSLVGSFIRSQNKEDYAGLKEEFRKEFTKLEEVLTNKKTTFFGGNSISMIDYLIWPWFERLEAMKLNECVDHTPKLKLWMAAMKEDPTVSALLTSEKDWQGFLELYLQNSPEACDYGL
# PAD4 inh – inhibitors of human PAD4; hit rate 0.41% among 330,000; recombinant PAD4, RCA probe fluorescence polarization; inhibition, % at 6.36 µM; Q9UM07;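 active = percent inhibition above a cutoff equal to the mean of all tested compounds plus 3 SD, cut at about 15% in these data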;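 also: 0% = PAD4 with RCA probe and DMSO and 100% = probe without PAD4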
# RBBP9 inh – inhibitors of human serine hydrolase RBBP9. O75884. recombinant RBBP9, FP-Rh probe fluorescence polarization. inhibition, % at 7.94 µM. hit rate 0.2% among 220,000. AID 1515;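 active = inhibition above the campaign mean of all tested compounds plus 3 SD, cut at about 14% in these data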;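 also: plate controls were DMSO wells with RBBP9 for no effect and wells lacking RBBP9 protein for full effect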
# Target sequence (O75884 whole entry, looked up): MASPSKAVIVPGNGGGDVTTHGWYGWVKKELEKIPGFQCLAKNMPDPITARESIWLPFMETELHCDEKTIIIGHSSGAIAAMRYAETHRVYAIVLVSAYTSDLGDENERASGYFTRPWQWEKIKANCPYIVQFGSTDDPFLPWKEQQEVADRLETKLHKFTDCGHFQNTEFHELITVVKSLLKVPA
#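 Measured by: FP readout at 525/598 nm; material: recombinant human RBBP9; also added: Serine-hydrolase probe FP-Rh, 375 nM pre-mixing; medium: Tris buffer pH 8.0, NaCl, Pluronic; replication: one well per compound; doses: one concentration, 7.94 µM nominal, 0.794% DMSO; timing: preincubation 30 min plus labeling 45 min at 25 °C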
# SIAE inh – inhibitors of human sialic acid acetylesterase SIAE. Q9HAT2. SIAE FP-Rh probe binding, fluorescence polarization. inhibition, % at 9.66 µM. hit rate 0.69% among 370,000. AID 1053197;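 active = inhibition above a cutoff: mean of compounds within the control limits plus 3 SD of those, cut at about 17% in these data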;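 also: 0% = plate median of compound wells and 100% = probe without SIAE protein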
# PRMT1 inh – PRMT1 (human) inhibition, primary screen; Q99873; recombinant PRMT1, activity-based probe fluorescence polarization; inhibition, % at 2.79 µM; hit rate 1.3% among 370,000; AID 652257;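 active = inhibition above about 21% made by adding two undisclosed values, limit read from the data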
# * hit, by the source's call; . = no result shown. The list is not random: actives were taken first. Their share in the collection is about 2.7%.
SMILES,GSTO1 inh,PAD4 inh,RBBP9 inh,SIAE inh,PRMT1 inh
COc1cc(C2c3cc4c(cc3CC3COC(=O)C32)OCO4)cc(OC)c1OC (stereo not drawn),.,-1.5,.,1.5,22.0*
CCCNC(=O)N1[C@H]2CC[C@@H]1C(C(=O)OC)=C(c1cccc(OC)c1OC)C2,2.1,-5.8,.,-0.1,-2.1
c1cncc(C2Nc3cccc4cccc(c34)N2)c1,64.4*,-7.4,-1.7,-1.7,12.1
COP(=O)(OC)C(NC(C)=O)C(Cl)(Cl)Cl (stereo not drawn),8.3,-3.1,-10.7,-1.3,1.3
O=C1C(=O)c2cccc3cccc1c23,37.6*,-6.7,0.4,-1.1,0.4
COC(=O)C1C=C2c3cccc4[nH]cc(c34)CC2N(C)C1 (stereo not drawn),.,.,21.3*,.,.
O=C(COC(=O)Cc1ccccc1)NCCNC(=O)COC(=O)Cc1ccccc1,5.1,-2.9,.,-7.0,-1.8
CN1C(=O)C(=Cc2ccccc2Oc2ccc(Cl)cc2)C(=O)N(C)C1=O,10.7,-3.0,-3.6,2.5,21.5*
CCOC(=O)[C@]1(C#N)[C@@H]2C=CC(C(C)=O)=CN2[C@@H](C(N)=O)[C@@H]1c1ccsc1,6.2,4.5,2.3,17.5*,15.0
CN1CC[C@@]2(C)c3cc(O)ccc3N(C)[C@@H]12,.,.,.,7.8,4.2
N#CC1c2ccccc2C=CN1C(=O)c1ccc(N(CCCl)CCCl)cc1 (stereo not drawn),.,.,.,-0.4,2.3
OCCNc1c2c(nc3ccccc13)CCCC2,3.1,-4.5,-5.8,5.9,0.5
COCCCNC(=O)c1c(N)n(Cc2ccco2)c2nc3ccccc3nc12,4.5,-10.2,-0.9,-4.8,20.4
COC(=O)C1=C(C(=O)OC)SC2(S1)C(C(=O)OC)=C(C(=O)OC)Sc1c2ssc1=O,.,.,.,1.7,105.1*
CC1=C(C(=O)O)N2C(=O)[C@@H](NC(=O)CCCC(=O)O)[C@H]2SC1,2.5,-2.9,10.2,-7.5,23.3*
COc1ccc(-c2nc3ccccc3c(=O)n2-c2ccc(OC)cc2)cc1,2.6,4.0,-5.0,3.8,-7.4
COc1cc([C@H]2OC[C@H]3[C@@H]2CO[C@@H]3c2cc(OC)c(O[C@@H]3O[C@H](CO)[C@@H](O)[C@H](O)[C@H]3O)c(OC)c2)cc(OC)c1O[C@H]1O[C@@H](CO)[C@H](O)[C@@H](O)[C@@H]1O,.,1.1,.,-3.0,-1.9
O=c1oc2ccccc2c(O)c1C(c1ccc([N+](=O)[O-])cc1)c1c(O)c2ccccc2oc1=O,.,.,-12.5,-69.9,5.3
C/C(CC(c1ccccc1)c1c(O)c2ccccc2oc1=O)=N\Nc1ccc([N+](=O)[O-])cc1[N+](=O)[O-] (stereo not drawn),37.3*,-9.8,7.5,6.7,5.8
CN1CCN(c2ccc([N+](=O)[O-])c3no[n+]([O-])c23)CC1,46.7*,-10.2,-5.1,-14.0,112.0*
CN1/C(=C\C=C\C2=[N+](C)c3ccc4ccccc4c3C2(C)C)C(C)(C)c2ccccc21,-123.9,119.4*,131.6*,.,.
CC[C@H](C)/C=C(C)/C=C/C1=CC2=C(Cl)C(=O)[C@@](C)(OC(C)=O)C(=O)C2=CO1,35.8*,9.2,.,.,.
COc1ccc(C(=O)N2C[C@H]3C[C@@H](C2)c2cccc(=O)n2C3)cc1OC,2.0,-2.7,.,-7.8,-8.1
CC1CCN(C(CC(=O)c2ccccc2)C(=O)c2ccccc2)CC1 (stereo not drawn),.,.,.,0.6,72.2*
Cc1cccc(NP(=O)(Oc2ccccc2)Oc2ccccc2)c1C,4.3,-1.9,.,8.0,-9.2
SMILES,GSTO1 inh,PAD4 inh,RBBP9 inh,SIAE inh,PRMT1 inh
CC(=O)N(C1=NCCCS1)c1ccccc1Cl,-6.9,-0.8,-6.5,-3.6,-4.7
O=C1CN(C(=O)COC(=O)Cc2ccccc2)c2ccccc2N1,34.9*,-2.7,-1.6,4.1,-4.0
CCn1c(O)c(C=Nc2cc(Cl)ccc2Cl)c(=O)n(CC)c1=O,3.7,-5.9,-11.5,5.2,21.8*
C=C1C[C@]2(O)[C@@]3(C)CCC(=O)C(C)(C)C3=C(O)C(=O)[C@@]2(C)[C@@H]2C(=O)O[C@@](C)(C(=O)OC)C(=O)[C@@]12C,9.3,1.8,2.4,3.5,1.6
Cc1ccc(N2C(=O)/C(=C/c3ccc(CN(CCC#N)S(C)(=O)=O)o3)C(=O)NC2=S)cc1C,16.0,-23.4,-3.9,.,.
Cc1cccc(N2C(=O)/C(=C/c3ccc(CN(CCC#N)S(C)(=O)=O)o3)C(=O)NC2=S)c1,5.3,-13.7,1.4,-2.6,41.1*
O=C1NC(=O)C(=Cc2ccco2)C(=O)N1,.,.,.,3.8,7.9
COc1ccc(/C=C2\C(=O)NC(=S)N(C)C2=O)cc1C,11.5,-0.8,-5.4,-8.7,44.9*
